Key:
[1] = Toxicity in human erythrocytes assessed as hemolysis at 500 uM; assay type: cell-based, Erythrocyte; conditions: read-out: Activity
Leishmania donovani = assay: Antileishmanial activity against Leishmania donovani MHOM/IN/80/DD8/LEM703 promastigotes
Leishmania infantum [2] = assay: Antileishmanial activity against Leishmania infantum MHOM/TN/80/IPT1/LEM235 intracellular amastigotes; assay type: functional, organism-based
In short: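 THP-1 cells differentiated with retinoic acid for 3 days, infected with L. infantum promastigotes (1:4, 37 °C, 5% CO2) overnight. Free parasites removed on Histopaque 1077. Infected cells at 4 × 10^5 cells/mL mixed 1:1 with compound, 72 h at 37 °C/5% CO2. Percent infected cells counted by Giemsa microscopy; IC50 as for promastigotes.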

THP-1 [3] = assay: Cytotoxicity against human THP1 cells after 72 hrs; assay type: cell-based; conditions: THP-1, 72 h
[4] = Toxicity in human erythrocytes assessed as hemolysis; assay type: cell-based, Erythrocyte
In short: (§1)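 Washed erythrocytes from EDTA blood of healthy volunteers mixed 1:1 with compound in PBS (100 to 6.25 µM), 1 h at 37 °C. After centrifugation, supernatant absorbance read at 550 nm (reference 625 nm). Hemolysis % = (A − A0)/(Amax − A0) × 100, with PBS background and water as 100% lysis.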

Leishmania infantum [5] = assay: Antileishmanial activity against Leishmania infantum MHOM/TN/80/IPT1/LEM235 promastigotes; assay type: functional, organism-based
In short: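 Promastigotes grown in RPMI 1640 with 10% FCS, L-glutamine and antibiotics at 26 °C. Compounds, 65 mM stock in DMSO/ethanol 50/50, diluted 5-fold in medium (100 to 0.8 µM). Culture at 2 × 10^6 cells/mL mixed 1:1 with compound, 72 h at 26 °C. PI/SYBR-14 live/dead staining, flow cytometry, ≥10 000 cells; IC50 per Hills et al.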

[6] = Toxicity in human erythrocytes assessed as hemolysis at 100 uM; assay type: cell-based, Erythrocyte; conditions: read-out: Activity; in short: as §1
THP-1 [7] = assay: Cytotoxicity against human THP1 cells at 50 uM after 72 hrs; assay type: cell-based; conditions: thp-1, 72 h
In short: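 THP-1 monocytes in RPMI 1640/10% FCS at 1 × 10^6 cells/mL incubated 72 h with compound (50 to 1.56 µM). Dual PI/SYBR-14 staining; alive/dead ratio by flow cytometry, excitation 488 nm, read at 545 and 645 nm. At least 10 000 cells per sample, each staining experiment repeated thrice.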

[8] = Half life in human; assay type: ADME, organism-based; conditions: in vivo

Row | SMILES | hemolysis at 500 µM [1] [%] | IC50 (Leishmania donovani) [µM] | IC50 (Leishmania infantum [2]) [µM] | IC50 (THP-1 [3]) [µM] | HC50 [4] [µM] | IC50 (Leishmania infantum [5]) [µM] | hemolysis at 100 µM [6] [%] | Activity (THP-1 [7]) | half-life [8] [h]
1 | C[N+](C)(C)CC#CCOP(=O)([O-])OCCCCCCCCCCC=C1C2CC3CC(C2)CC1C3 | 100 | 41.1 | 5.2 | 75 | 100 | 44.3 |  |  | 
2 | C[N+]1(C)C2CCC1CC(=CCOP(=O)([O-])OCCCCCCCCCCC=C1C3CC4CC(C3)CC1C4)C2 | 100 | 41.6 | 9.1 | 147 | 61.3 | > 100 | 82.3 |  | 
3 | C[N+]1(CCOP(=O)([O-])OCCCCCCCCCCC=C2CCCCCCCCCCCCCC2)CCCCC1 | 51.4 | 65.9 | 3.6 | 72.6 | > 100 | 84.5 | 36 |  | 
4 | C[N+]1(CCOP(=O)([O-])OCCCCC=C2CCCCCCCCCCCCCC2)CCOCC1 | 88.3 | 1.94 | 4.4 | 372 | > 100 | 1.8 | 45.4 |  | 
5 | C[N+](C)(C)CCOP(=O)([O-])OCCCCC=C1CCCCCCCCC1 | 41.8 | < 3.2 | 3.3 | 349 | > 100 | 76.8 | 2.1 |  | 
6 | C[N+](C)(C)CCOP(=O)([O-])OCCCCCCCCCCC=C1CCCCCCCCCCCCCC1 | 100 | 68.2 | 0.75 | 37.7 | 100 | 100 | 17.7 |  | 
7 | C[N+](C)(C)CCOP(=O)([O-])OCCCCCC1CCCCCCCCCCCCCC1 | 100 | 0.9 | 0.7 | > 500 | > 100 | 1.4 | 8.7 | Non-toxic | 
8 | C[N+](C)(C)CCOP(=O)([O-])OCCCCCCCCCCC=C1CCCCCCCCC1 | 43 | 1 | 0.11 | 37.9 | > 100 | 2.9 | 25.5 |  | 
9 | C[N+]1(CCOP(=O)([O-])OCCCCC=C2CCCCCCCCCCCCCC2)CCCCC1 | 100 | 2 | 4.1 | 272 | 68.4 | 1.7 | 71.6 |  | 
10 | C[N+]1(CCOP(=O)([O-])OCCCCCC2CCCCCCCCCCCCCC2)CCCCC1 | 80.8 | 1 | 1 | 333 | > 100 | 2.8 | 28.7 |  | 
11 | C[N+]1(CCOP(=O)([O-])OCCCCCC2CCCCCCCCCCCCCC2)CCOCC1 | 81.1 | 1 | 0.4 | 244 | > 100 | 1.9 | 34.8 |  | 
12 | C[N+]1(CCOP(=O)([O-])OCCCCCCCCCCC=C2CCCCCCCCCCCCCC2)CCOCC1 | 100 | 41.5 | 0.9 | 36.2 | > 100 | 50.2 | 16.9 |  | 
13 | C[N+](C)(C)CCOP(=O)([O-])OCCCCC=C1CCCCCCCCCCCCCC1 | 57.4 | 2.3 | 3.8 | 154 | > 100 | 2.2 | 38 |  | 
14 | C[N+](C)(C)CCOP(=O)([O-])OCCCCCC1CCCCCCCCC1 | 100 | < 3.13 | 2.2 | 363 | > 100 | 21.7 | 1.7 |  | 
15 | CCCCCCCCCCCCCCCCOP(=O)([O-])O[C@@H]1CCC[C@H]1[N+](C)(C)C (relative stereo) | 100 | 54.3 | 3.3 | 34.1 | 43.1 | > 100 | 100 |  | 
16 | CCCCCCCCCCCCCCCCOP(=O)([O-])O[C@@H]1CCCC[C@H]1[N+](C)(C)C (relative stereo) | 55.4 | 71.9 | 1.7 | 21.3 | > 100 | > 100 | 20.4 |  | 
17 | C[N+](C)(C)[C@H]1CCC[C@@H]1OP(=O)([O-])OCCCCC=C1CCCCCCCCCCCCCC1 (relative stereo) | 100 | < 3.1 | 0.2 | 75.4 | 44.3 | < 3.1 | 80.5 |  | 
18 | C[N+](C)(C)[C@@H]1CCC[C@H]1OP(=O)([O-])OCCCCCCCCCCC=C1CCCCC1 (relative stereo) | 100 | 8.6 | 1.1 | 30.7 | 76.3 | > 100 | 66.4 |  | 
19 | C[N+](C)(C)[C@@H]1CCCC[C@H]1OP(=O)([O-])OCCCCCCCCCCC=C1CCCCC1 (relative stereo) | 100 | 16.1 | 1.1 | 28.7 | 59.8 | > 100 | 81.6 |  | 
20 | C[N+](C)(C)[C@H]1CCCC[C@@H]1OP(=O)([O-])OCCCCC=C1CCCCCCCCCCCCCC1 (relative stereo) | 100 | 6 | 1.6 | 88.5 | 76.7 | > 100 | 60.7 |  | 
21 | C[N+](C)(C)[C@@H]1CCC[C@H]1OP(=O)([O-])OCCCCCCCCCCC=C1C2CC3CC(C2)CC1C3 (relative stereo) | 100 | 3.9 | 0.3 | 75 | > 100 | 38 | 30.8 |  | 
22 | C[N+](C)(C)[C@@H]1CCCC[C@H]1OP(=O)([O-])OCCCCCCCCCCC=C1C2CC3CC(C2)CC1C3 (relative stereo) | 100 | 16.6 | 0.8 | 39.7 | 66.6 | > 100 | 66.8 |  | 
23 | CCCCCCCCCCCCCCCCOP(=O)([O-])OCC[N+](C)(C)C [MILTEFOSINE] | 100 | 8.7 | 6.7 | 28.6 |  | 23.9 | 96.1 | Toxic | 100
